PD50, MIC and ED50 data for 23 molecules are collected here from ChEMBL document CHEMBL1122812, “Novel amino-substituted 3-quinolinecarboxylic acid antibacterial agents: synthesis and structure-activity relationships” (1984).

Holding throughout (type): functional
Experiment [1] can be described thus: Antibacterial activity in mice after intraperitoneal administration with 0.5 mL of Escherichia coli Vogel inoculum. To be noted: sc. The essentials: (§1)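 Female ICR mice (18-20 g) infected intraperitoneally with 0.5 mL of E. coli Vogel (grown in brain heart infusion broth, suspended in saline) at 1.9×10^7 cells/mL. Compound as free acid dissolved in dilute NaOH and diluted with water, given once (0.5 mL) sc or po at 0.5 h postinfection. Groups of 10 mice at four or five dose levels, with nonmedicated controls. Deaths recorded daily for 7 days; PD50 by probit analysis.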

The test system of experiment [2] is Escherichia coli. Nature of the experiment: In vitro minimum inhibitory concentration against growth of Escherichia coli Vogel. In a few lines:
(§2)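 Tube serial dilution. Cultures grown overnight at 37 °C in tryptose phosphate broth or brain heart infusion broth. Compound stock of 1000 μg/mL (as free acid) made in minimal 0.5 N NaOH, then diluted in distilled water. Dilutions were mixed 1:1 with culture to a final 1×10^5 cells/mL and incubated 18–20 h at 37 °C. MIC = lowest concentration with no visible growth.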

The test system of experiment [3] is Staphylococcus aureus. Nature of the experiment: In vitro minimum inhibitory concentration against growth of Staphylococcus aureus Smith. In a few lines: (§3)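 Tube serial dilution. Stocks at 1000 μg/mL (free acid) were made in minimal 0.5 N NaOH and diluted in distilled water. Cultures were grown overnight at 37 °C in tryptose phosphate or brain heart infusion broth. Final inoculum was 1×10^5 cells/mL, incubated 18–20 h at 37 °C. MIC was the lowest concentration preventing visible growth.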

The subject of experiment [4] is Pseudomonas aeruginosa. Nature of the experiment: In vitro minimum inhibitory concentration against growth of Pseudomonas aeruginosa MGH-2. The essentials: as §2
The test system of experiment [5] is Klebsiella pneumoniae. Nature of the experiment: In vitro minimum inhibitory concentration against growth of Klebsiella pneumoniae strain 39645. The essentials:
as §3

Experiment [6] deals with Mus musculus. Nature of the experiment: Compound was evaluated for antibacterial activity in mice after peroral administration with 0.5 mL of Escherichia coli Vogel inoculum. To be noted: po, read-out: PD50. The essentials:
as §1

In brackets after ≈: the same amount, converted by molar mass.

`CN1CCN(c2cc3c(cc2F)c(=O)c(C(=O)O)cn3N)CC1` came in with a PD50 in experiment [1] of 2.9 mg/kg. Moreover, in experiment [2], the MIC worked out at 1.95 µg/mL (≈ 6.09 µM).

As to `CCNn1cc(C(=O)O)c(=O)c2cc(F)c(N3CCN(C)CC3)cc21`, in experiment [2], the minimal inhibitory concentration (MIC) was found to be 0.5 µg/mL (≈ 1.44 µM).

Molecule `CNn1cc(C(=O)O)c(=O)c2cc(F)c(N3CCN(C(C)C)CC3)cc21` gave a PD50 in experiment [1] of 1.5 mg/kg. This molecule returned a minimal inhibitory concentration (MIC) in experiment [2] of 0.5 µg/mL (≈ 1.38 µM).

`CNn1cc(C(=O)O)c(=O)c2cc(F)c(N3CCC(O)C3)cc21` (configuration not stated) registered a minimal inhibitory concentration (MIC) in experiment [2] of 1 µg/mL (≈ 3.11 µM).

As to `CNn1cc(C(=O)O)c(=O)c2cc(F)c(N3CCSCC3)cc21`, inhibition of growth in experiment [2] (MIC) required 0.5 µg/mL (≈ 1.48 µM).

In the case of `C=CCNn1cc(C(=O)O)c(=O)c2cc(F)c(N3CCN(C)CC3)cc21`, the PD50 in experiment [1] was determined as 19 mg/kg. In experiment [2], this molecule registered a minimum inhibitory concentration (MIC) of 1 µg/mL (≈ 2.77 µM).

Regarding `CNn1cc(C(=O)O)c(=O)c2cc(F)c(N3CCCC3)cc21`, the MIC in experiment [2] amounted to 1 µg/mL (≈ 3.28 µM).

The molecule `CCOC(=O)c1cn(NC)c2cc(N3CCN(C)CC3)c(F)cc2c1=O.CS(=O)(=O)O` returned an MIC in experiment [2] of 62.5 µg/mL.

As to `CCCNn1cc(C(=O)O)c(=O)c2cc(F)c(N3CCN(C)CC3)cc21`, in experiment [1], the PD50 is 33 mg/kg. In experiment [2], inhibition of growth (MIC) required 1.95 µg/mL (≈ 5.38 µM).

In turn, `CN1CCN(c2cc3c(cc2F)c(=O)c(C(=O)O)cn3N(C)C)CC1` yielded a PD50 in experiment [1] of 1.6 mg/kg. The molecule also had an MIC in experiment [2] of 0.5 µg/mL (≈ 1.44 µM).

Consider `CNn1cc(C(=O)O)c(=O)c2cc(F)c(N3CCOCC3)cc21`, for which the PD50 in experiment [1] came out at 16.6 mg/kg. This molecule yielded an MIC in experiment [2] of 0.5 µg/mL (≈ 1.56 µM).

Take `CNn1cc(C(=O)O)c(=O)c2cc(F)c(N3CCC(O)CC3)cc21`: the MIC in experiment [2] was determined as 1.95 µg/mL (≈ 5.82 µM).

`CNn1cc(C(=O)O)c(=O)c2cc(F)c(N3CCCC(O)C3)cc21` (configuration not stated) yielded a PD50 in experiment [1] of 41 mg/kg.

For the molecule `CNn1cc(C(=O)O)c(=O)c2cc(F)c(N3CCN(C(C)=O)CC3)cc21`, in experiment [1], the PD50 worked out at 109 mg/kg. Further, in experiment [2], the lowest concentration to inhibit growth (MIC) was 15.6 µg/mL (≈ 43.1 µM).

Regarding `CNn1cc(C(=O)O)c(=O)c2cc(F)c(N3CC[N+](C)([O-])CC3)cc21`, the PD50 in experiment [1] amounted to 9.4 mg/kg. In addition, the lowest concentration to inhibit growth in experiment [2] (MIC) was 15.6 µg/mL (≈ 44.5 µM).

For `CCN1CCN(c2cc3c(cc2F)c(=O)c(C(=O)O)cn3NC)CC1`, the minimal inhibitory concentration (MIC) in experiment [2] is 0.5 µg/mL (≈ 1.44 µM).

Turning to `CCCN1CCN(c2cc3c(cc2F)c(=O)c(C(=O)O)cn3NC)CC1`, the PD50 in experiment [1] was determined as 14.2 mg/kg. Further, the minimal inhibitory concentration (MIC) in experiment [2] stood at 0.25 µg/mL (≈ 0.69 µM).

Turning to `CNn1cc(C(=O)O)c(=O)c2cc(F)c(N3CCNCC3)cc21`, the minimal inhibitory concentration (MIC) amounted to 1.95 µg/mL (≈ 6.09 µM) in experiment [3], 1 µg/mL (≈ 3.12 µM) in experiment [4], 1 µg/mL (≈ 3.12 µM) in experiment [5] and 1 µg/mL (≈ 3.12 µM) in experiment [2]. In addition, the ED50 in experiment [6] turned out to be 6.4 mg/kg. In addition, in experiment [1], the PD50 is 0.3 mg/kg.

In turn, `CNn1cc(C(=O)O)c(=O)c2cc(F)c(N3CCCNCC3)cc21.Cl` yielded a PD50 in experiment [1] of 2.8 mg/kg.

In turn, `CNn1cc(C(=O)O)c(=O)c2cc(F)c(N3CCCN(C)CC3)cc21.Cl` yielded a PD50 in experiment [1] of 5.5 mg/kg. Moreover, the minimal inhibitory concentration (MIC) in experiment [2] is 1.95 µg/mL.

In the case of `CNn1cc(C(=O)O)c(=O)c2cc(F)c(N3CCN(C)CC3)cc21` [AMIFLOXACIN], the MIC was found to be 1 µg/mL (≈ 2.99 µM) in experiment [3], 1 µg/mL (≈ 2.99 µM) in experiment [4], 0.25 µg/mL (≈ 0.748 µM) in experiment [5] and 0.25 µg/mL (≈ 0.748 µM) in experiment [2]. Further, the ED50 in experiment [6] was determined as 1 mg/kg.

In the case of `CCn1cc(C(=O)O)c(=O)c2cc(F)c(N3CCNCC3)cc21` [NORFLOXACIN], the minimal inhibitory concentration (MIC) in experiment [3] amounted to 1.95 µg/mL (≈ 6.11 µM); in experiment [4], 1 µg/mL (≈ 3.13 µM); in experiment [5], 0.5 µg/mL (≈ 1.57 µM); in experiment [2], 0.5 µg/mL (≈ 1.57 µM). The ED50 in experiment [6] was found to be 5.9 mg/kg. The same molecule came in with a PD50 in experiment [1] of 0.3 mg/kg.

Consider `CCn1cc(C(=O)O)c(=O)c2cc(F)c(N3CCN(C)CC3)cc21` [PEFLOXACIN], for which the minimal inhibitory concentration (MIC) was found to be 1 µg/mL (≈ 3 µM) in experiment [3], 1 µg/mL (≈ 3 µM) in experiment [4], 0.5 µg/mL (≈ 1.5 µM) in experiment [5] and 0.25 µg/mL (≈ 0.75 µM) in experiment [2]. Moreover, the ED50 in experiment [6] was 1.1 mg/kg. In experiment [1], the PD50 came out at 0.5 mg/kg.
